# Reference: PubChem BioAssay
# Calls of active or inactive are those of the source.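 Rule for the calls, unless noted: active = GFP response above 150% of the DMSO level; inconclusive = fewer than 70 events counted for a yeast strain; inactive = the rest.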
# Legend:
# [1] = hit retest on RPL19A-GFP reporter strain – cell-based, S. cerevisiae, flow cytometry, cherry picks, mother/daughter gates, confirmation (AID 2270;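 active = GFP response below 50% of the DMSO control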); settings: 3 h, at 10 µM, stronger effect = lower value, 100 = same GFP as DMSO wells
# [2] = yeast TOR pathway reporter LAP4-GFP change – cell-based, cherry picks, flow cytometry, mother/daughter gates, confirmation (AID 2271;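 active = GFP response above 150% of the DMSO control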;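 note: ratio of sample to DMSO plate mean so 100% equals DMSO level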); settings: S. cerevisiae LAP4-GFP strain, 3 h, at 10 µM, stronger effect = higher value, 100 means same as DMSO control
# Summary of the method: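 Measured by: GFP by flow cytometry. Test system: GFP-fusion yeast strain. Input: yeast cells seeded at OD600 of 0.2. Timing: 30 °C, 3 h compound incubation, rotating. Buffer or medium: synthetic complete medium for yeast. Benchmarks: DMSO-only negative wells, rapamycin 400 ng/mL positive wells. Compound: 10 µM single dose.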
# [3] = TOR pathway reporter MEP2-GFP, retest of hits – S. cerevisiae, flow cytometry GFP, cherry picks, confirmation (AID 2272;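 active = GFP response above 150% of the DMSO control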;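 note: ratio of well signal to plate DMSO mean so 100% equals DMSO level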); settings: S. cerevisiae MEP2-GFP strain, 3 h, at 10 µM, stronger effect = higher value
# [4] = yeast AGP1-GFP fluorescence change, single-dose – cell-based, flow cytometry, S. cerevisiae, cherry picks, confirmation (AID 2273);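 note: median GFP channel fluorescence over the whole cell population gate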; settings: S. cerevisiae AGP1-GFP strain, 3 h, at 10 µM
# [5] = TOR pathway CIT2 reporter hit retest – S. cerevisiae, GFP fusion, cherry picks, mother/daughter gates, confirmation (AID 2274); settings: S. cerevisiae CIT2-GFP strain, flow cytometry, 3 h, at 10 µM, stronger effect = higher value
# [6] = measured here: daughter cell gate
# [7] = measured here: mother cell gate
# [8] = measured here: daughter cell gate response
# [9] = measured here: mother cell gate response
SMILES,GFP response vs DMSO [1],"GFP response vs DMSO [1, 6] [%]","GFP response vs DMSO [1, 7] [%]",GFP response relative to DMSO [2],"GFP response relative to DMSO [2, 8] [%]","GFP response relative to DMSO [2, 9] [%]",GFP response vs DMSO [3],"GFP response, % of DMSO [4]","GFP response, % of DMSO [5]","GFP response, % of DMSO [5, 6] [%]","GFP response, % of DMSO [5, 7] [%]"
COc1ccc(C(=O)/C=C2/C(=O)Nc3ccccc32)c(OC)c1,99.5% (inactive),96.7,95.2,136% (inactive),123,139,97.8% (inactive),99.2% (inactive),82.2% (inactive),83.4,77.3
NC(=O)c1ccc(Oc2ccc(-c3nnco3)cc2)c([N+](=O)[O-])c1,98.4% (inactive),100,99.1,93.8% (inactive),95.6,94.2,100% (inactive),98.7% (inactive),110% (inactive),105,112
O=C(CS(=O)c1ccccc1[N+](=O)[O-])Oc1ccc(Br)cc1 (centres undefined),101% (inactive),105,96.5,168% (active),167,164,101% (inactive),107% (inactive),98.6% (inactive),105,91.5
CN(c1ccccc1)S(=O)(=O)c1ccc(C(=O)Nc2nnc(-c3ccc(F)cc3)o2)cc1,99.1% (inactive),102,98.6,122% (inactive),128,120,149% (inactive),106% (inactive),131% (inactive),133,128
COc1cccc(/C=N\NC(=O)c2cc(OCC(F)(F)F)ccc2OCC(F)(F)F)c1,98.6% (inactive),99.1,97.9,94.1% (inactive),92.8,92.9,100% (inactive),96% (inactive),99.7% (inactive),101,98.5
Cc1cc(NC(=O)c2cncc(Br)c2)ccc1NC(=O)c1cc2ccccc2o1,102% (inactive),100,104,90.2% (inactive),87.9,95.2,109% (inactive),95% (inactive),99.1% (inactive),98.1,97.7
CCOC(=O)c1ccc(NC(=O)CCc2nc(-c3ccccc3Cl)no2)cc1,101% (inactive),100,102,103% (inactive),101,103,108% (inactive),97.5% (inactive),101% (inactive),102,98
CCOC(=O)c1ccc(NC(=O)c2nc(S(=O)(=O)Cc3ccccc3)ncc2Cl)cc1,99.5% (inactive),99,98.9,93.8% (inactive),95.6,95.2,102% (inactive),101% (inactive),97.8% (inactive),94.8,97.7
Cc1cc(NCCCN2CCOCC2)n2nc(C)c(-c3ccc(F)cc3)c2n1,95.3% (inactive),95.9,95.6,104% (inactive),97.5,105,103% (inactive),101% (inactive),97.2% (inactive),95.8,99.3
CCCn1c(=O)c(C(=O)NCc2ccc(OC)c(OC)c2)c(O)c2ccccc21,98% (inactive),97.6,97.6,102% (inactive),102,103,107% (inactive),95% (inactive),101% (inactive),97.2,101
O=C1C(Cl)=C(Nc2ccc(F)cc2)C(=O)N1CCc1ccccc1,100% (inactive),99.3,101,95.7% (inactive),95.9,96.2,101% (inactive),104% (inactive),100% (inactive),101,99.3
COc1cccc2cc(C(=O)N3CCN(C/C=C/c4ccccc4)CC3)c(=O)oc12,98.6% (inactive),99.6,98,97% (inactive),95.9,98.4,103% (inactive),96.7% (inactive),95.9% (inactive),93.8,96.8
O=S(=O)(c1ccc(Cl)cc1)c1snnc1-c1ccccc1,93.7% (inactive),92.2,96.6,126% (inactive),123,129,98.8% (inactive),102% (inactive),95.9% (inactive),92.1,96.7
Cc1nn(C)c(C)c1N1C(=O)c2cccc3c(Br)ccc(c23)C1=O,103% (inactive),102,103,136% (inactive),137,134,207% (active),112% (inactive),148% (inactive),152,141
COc1cccc(CNC(=O)CCC(=O)N2Cc3cccc(OC)c3Oc3ncccc32)c1OC,99.4% (inactive),99.9,99.2,95.4% (inactive),96,94,102% (inactive),100% (inactive),104% (inactive),105,104
CCc1ccccc1OCc1nnc(N)s1,101% (inactive),98.8,102,98.2% (inactive),99.1,97.3,101% (inactive),102% (inactive),100% (inactive),101,99.3
Cc1noc2ncnc(Sc3c(Cl)cccc3Cl)c12,101% (inactive),102,99.8,94.1% (inactive),94.4,94,100% (inactive),88.6% (inactive),105% (inactive),105,104

SMILES,GFP response vs DMSO [1],"GFP response vs DMSO [1, 6] [%]","GFP response vs DMSO [1, 7] [%]",GFP response relative to DMSO [2],"GFP response relative to DMSO [2, 8] [%]","GFP response relative to DMSO [2, 9] [%]",GFP response vs DMSO [3],"GFP response, % of DMSO [4]","GFP response, % of DMSO [5]","GFP response, % of DMSO [5, 6] [%]","GFP response, % of DMSO [5, 7] [%]"
CCC(=O)Nc1ccc(NC(=O)c2cc3ccccc3o2)cc1,103% (inactive),99.3,104,99.5% (inactive),99.1,98.4,101% (inactive),101% (inactive),97.3% (inactive),95.6,96.8
O=C(/C=C/c1ccccc1)Nc1ncn[nH]1,97.4% (inactive),97.3,96,135% (inactive),125,137,102% (inactive),98% (inactive),97.8% (inactive),100,94.5
O=C1Nc2ccccc2C(=O)C1(Cl)Cc1ccccc1 (centres undefined),89.6% (inactive),91.9,88.3,132% (inactive),124,134,101% (inactive),102% (inactive),94.4% (inactive),95.8,90.4
Cc1ccc(C(C(=O)NC2CCCCC2)N(CCCN2CCOCC2)C(=O)c2snc(C(N)=O)c2N)cc1 (centres undefined),101% (inactive),102,102,105% (inactive),102,104,99.5% (inactive),104% (inactive),102% (inactive),98.3,103
COc1ccc(N2C(=O)C(Cl)=C(N(CCO)Cc3ccccc3)C2=O)cc1,101% (inactive),99.1,102,98.2% (inactive),99.1,99.4,101% (inactive),102% (inactive),100% (inactive),101,99.3
O=C1C(Cl)=C(N2CCN(Cc3ccccc3)CC2)C(=O)N1Cc1ccccc1,97% (inactive),98.1,98,99.5% (inactive),101,98.4,94.7% (inactive),102% (inactive),100% (inactive),101,99.3
O=S(=O)(Nc1cccc(-c2ccc(N3CCCCCC3)nn2)c1)c1ccccc1F,101% (inactive),99.3,101,95.7% (inactive),95.9,95.2,99% (inactive),107% (inactive),100% (inactive),101,101
CCCN1CCc2c(sc(NC(=S)NC(=O)c3ccccc3)c2C#N)C1,100% (inactive),99.6,97.8,116% (inactive),107,120,187% (active),102% (inactive),106% (inactive),99.2,108
OCC[n+]1ccc(/C=C/c2c[nH]c3ccccc23)cc1,108% (inactive),106,108,140% (inactive),143,141,164% (inactive),104% (inactive),141% (inactive),142,143
Clc1ccc(C2=NNC(=NCc3ccccc3)SC2)cc1,95.6% (inactive),94.6,86.8,97.9% (inactive),97.6,98.3,98.3% (inactive),93.9% (inactive),99.7% (inactive),101,98.5
CCOc1ccc2ccccc2c1C(=O)N1CCN(c2ccccc2)CC1,97.8% (inactive),98.4,96.3,105% (inactive),105,105,99.3% (inactive),98.4% (inactive),93.1% (inactive),94,93.8
Cc1sc(NC(=O)c2cccs2)nc1-c1ccccc1,106% (inactive),95.7,105,110% (inactive),106,112,109% (inactive),97.5% (inactive),95.9% (inactive),93.8,95.6
CC(C)(C)C1=CC=C(C(C)(C)C)C(=O)C1=O,102% (inactive),102,99.7,136% (inactive),131,136,104% (inactive),98.7% (inactive),104% (inactive),104,96.8
O=C(NNC(=S)NC(=O)c1ccco1)c1ccc(F)cc1,106% (inactive),106,105,115% (inactive),115,114,115% (inactive),104% (inactive),107% (inactive),116,102
CCc1noc(C)c1C(=O)Nc1nc(-c2cc(C)ccc2C)c(C)s1,103% (inactive),103,103,95% (inactive),95.6,99.3,100% (inactive),94.1% (inactive),106% (inactive),99.7,107
CC1=CC(=O)C(C(C)C)=C/C1=N/OS(=O)(=O)c1ccccc1,78.6% (inactive),51.6,71.3,271% (active),175,270,127% (inactive),118% (inactive),99.7% (inactive),111,83.8
COc1ccc(/C=N/Nc2nc(-c3cccnc3)nc3ccccc23)c(OC)c1,98% (inactive),97.6,98.2,96.7% (inactive),94.4,98.3,111% (inactive),96.8% (inactive),108% (inactive),112,107
